Measured values of several laboratories.
Target: Serine/threonine-protein kinase pim-2 (PIM2, Homo sapiens, UniProt Q9P1W9)

With `O=C(c1ccc(Nc2ncc(Cl)c(-c3ccc(Cl)s3)n2)cc1)N1CCC(N2CCCC2)CC1` the remaining binding was 100% (binding, competition with immobilised ligand; 1 µM).
With `Cc1c(NC(=O)c2cc(C(N)=O)nc3cc(F)ccc23)c(C(F)(F)F)nn1Cc1ccc(C(C)(C)C)cc1` the remaining binding was 100% (cell-free assay, competition with immobilised ligand; 1 µM).
`COc1cnc(Nc2cccc(S(N)(=O)=O)c2)nc1N1CCN(c2ccccc2)C(=O)C1` gave a remaining binding of 100% (binding, competition with immobilised ligand; 1 µM).
`CCCOc1ccc([C@@H]2[C@@H](C(=O)O)[C@H](c3ccc4c(c3)OCO4)CN2CC(=O)Nc2c(CC)cccc2CC)cc1` has a remaining binding of 99% (cell-free assay, competition with immobilised ligand; 1 µM).
`COc1cnc(Nc2cccc(S(N)(=O)=O)c2)nc1N1CCN(c2ccccc2)CC1` has a remaining binding of 100% (binding, competition with immobilised ligand; 1 µM).
`O=C(Nc1c[nH]nc1C(=O)NC1CCNCC1)c1cc(F)cc(F)c1` has a remaining binding of 96% (binding, competition with immobilised ligand; 1 µM).
For `CN(CCCC(F)(F)F)c1nccc(-c2cnn3ncccc23)n1`, the remaining binding was 100% (binding; 1 µM).
The remaining binding of `COc1ncc2cc3ccccc3nc2c1C#N` is reported as 88% (cell-free assay, competition with immobilised ligand; 5 µM).
The remaining binding of `FC(F)(F)Oc1cccc(-c2cnc3ccc(-c4ccncc4)nn23)c1` is reported as 45% (cell-free assay, competition with immobilised ligand; 5 µM).
For `CCN1CCN(Cc2ccc(C(=O)Nc3ccc(C)c(Oc4ccc5c(c4)CC(=O)N5)c3)cc2C(F)(F)F)CC1`, the remaining binding was 97% (binding, competition with immobilised ligand; 1 µM).
For `C[C@@H]1CN(c2ccc3ncc(-c4ccc5[nH]nc(C6CC6)c5c4)n3n2)C[C@H](C)O1`, the remaining binding was 3.5% (binding, competition with immobilised ligand; 0.5 µM).
With `O=C(NCCCN1CCOCC1)c1ccc(Nc2ncc(Cl)c(-c3ccc(Cl)s3)n2)cc1` the remaining binding was 100% (binding, competition with immobilised ligand; 1 µM).
`N[C@H]1CCN(c2nccc(-c3cnn4ncccc34)n2)C1` gave a remaining binding of 98% (binding; 1 µM).
`CC(C)(C)c1ccc(-c2nc(CBr)nn2-c2cccc(O)c2)cc1` gave a remaining binding of 81% (cell-free assay, competition with immobilised ligand; 10 µM).
With `CCC(=O)N[C@@H]1CC[C@H](C(=O)N(C)c2ccc(-c3nc4ccccc4o3)cc2)C1` the remaining binding was 100% (cell-free assay, competition with immobilised ligand; 1 µM).
The remaining binding of `C[C@H]1CCN(c2nccc(-c3cnn4ncccc34)n2)C1` is reported as 81% (binding; 1 µM).
`O=C(Nc1cccnn1)N1CCC(=Cc2cccc(Oc3ccc(C(F)(F)F)cn3)c2)CC1` gave a remaining binding of 97% (cell-free assay, competition with immobilised ligand; 1 µM).
`CN(C)c1nccc(-c2cnn3ncccc23)n1` gave a remaining binding of 78% (binding; 1 µM).
With `CSc1cccnc1N1CCN(Cc2nc3ccccc3[nH]2)CC1` the remaining binding was 96% (cell-free assay, competition with immobilised ligand; 1 µM).
`O=C(c1ccc(Nc2nccc(-c3cc4ccccc4s3)n2)cc1)N1CCC(N2CCCC2)CC1` has a remaining binding of 100% (binding, competition with immobilised ligand; 1 µM).
`COc1ccnn2ncc(-c3ccnc(N(C)C)n3)c12` has a remaining binding of 100% (binding; 1 µM).
`c1ccc(N2CCN(Cc3nc4ccccc4[nH]3)CC2)nc1` gave a remaining binding of 85% (binding, competition with immobilised ligand; 1 µM).
`F[C@@H]1CCN(c2nccc(-c3cnn4ncccc34)n2)C1` has a remaining binding of 100% (binding; 1 µM).
With `CO[C@@H](C)c1c(Nc2ccc([C@@H](N(C)C(=O)C3CCS(=O)(=O)CC3)C(F)(F)F)cc2)cnc2cc(Cl)nn12` the remaining binding was 95% (cell-free assay, competition with immobilised ligand; 1 µM).
